Calls of active or inactive are those of the source.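 How the source made its calls: active means maximum inhibition above 30% at any tested concentration, with a dose response curve fitted; inactive means no inhibition at any dose or no dose response curve.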

A short description of the assay: parental HEK293 potassium flux blockers – cell-based, FluxOR thallium flux, concentration-response, set 2, counter-screen for KCNK9 inhibitor project, SAR follow-up (AID 540324). Particulars: FluxOR fluorescence ratio; series mostly up to 30 µM. An outline of the steps:
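test system = parental HEK293 cells lacking KCNK9 expression | doses = Ten-concentration dilution series per compound | incubation = dye loading 90 min at room temperature in dark, compound exposure 20 min | measured by = fluorescence of thallium-sensitive FluxOR dye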
For `Cc1cccc(-c2n[nH]c(=S)n2C(C)C2CC3CCC2C3)c1` (centres undefined), the result was inactive. With `CCOc1ccccc1NC(=O)c1cccc(NC(=O)C2CCCCC2)c1` the entry was “inactive”. With `Cc1cccc(C(=O)Nc2cccc(NC(=O)c3cccs3)c2)c1` the entry was “inactive”. For the molecule `COc1ccccc1C(=O)Nc1cccc(NC(=O)c2cccc(C)c2)c1`, the result was inactive.

Consider `Cc1cccc(C(=O)Nc2ccccc2NC(=O)c2ccccc2)c1`, for which the result was inactive. The result for `CC(C)(C)c1ccc(C(=O)Nc2cccc(NC(=O)c3ccccc3)c2)cc1` reads “inactive”; that for `Cc1cccc(S(=O)(=O)Nc2cccc(NC(=O)c3ccccc3)c2)c1`, “inactive”. Turning to `CC(C1CC2CCC1C2)n1c(-c2ccccc2)n[nH]c1=S` (centres undefined), the result was inactive. The result for `CCOc1ccccc1C(=O)Nc1cccc(NC(=O)c2cccc(C)c2)c1` reads “inactive”; that for `O=C(Nc1cccc(NC(=O)c2cccs2)c1)c1ccccc1`, “inactive”; that for `Cc1cccc(C(=O)Nc2cccc(NC(=O)C3CCCCC3)c2)c1`, “inactive”. As for `CCOc1ccccc1NC(=O)c1cccc(NC(=O)c2ccccc2OC)c1`, the outcome was inactive. In the case of `O=C(Nc1cccc(NC(=O)c2cccc(F)c2)c1)c1ccccc1`, the outcome was inactive. Turning to `O=C(Nc1cccc(NC(=O)c2ccccc2)c1)c1ccccc1`, the outcome was inactive. On to `COc1ccccc1NC(=O)c1cccc(NC(=O)c2ccccc2)c1`, for which the outcome was inactive. In the case of `COc1cccc(-c2n[nH]c(=S)n2C(C)C2CC3CCC2C3)c1` (centres undefined), the result was inactive. Consider `CCOc1ccccc1NC(=O)c1cccc(NC(=O)C2CCCC2)c1`, for which the result was inactive. Regarding `CCOc1ccccc1C(=O)Nc1cccc(NC(=O)c2ccccc2C(F)(F)F)c1`, the result was inactive. On to `Cc1cccc(C(=O)Nc2cccc(NC(=O)c3ccccc3C(C)C)c2)c1`, for which the result was inactive.

These data come from PubChem BioAssay AID540324 (Johns Hopkins Ion Channel Center, 2011).
